Legend:
[1] = test system: A549 (human lung cancer) cells; test: MTT cytotoxicity assay, A549; assay type: cell-based
Outline: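 A549 lung cancer cells grown in low-glucose DMEM with 10% FBS and penicillin/streptomycin (37 °C, 5% CO2). Plated at 1 × 10^4 cells/well. Treated 48 h with dicopper complexes (1–400 or 1–1000 μM) or cisplatin (0.1–20 μM). Wells rinsed with PBS, then MTT 0.5 mg mL–1 for 3 h and DMSO. IC50 from viability vs log[conc]; ≥3 repeats, mean ± SD. SF = IC50(WI-38)/IC50(A549).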

[2] = test system: 2C6 (human embryonic pancreas normal) cells; test: MTT cytotoxicity assay, 2C6; assay type: cell-based; conditions: read-out: IC50 2C6 (normal), pancreas, 48 h, mean ± SD
Outline: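 2C6 pancreas normal cells kept in Ham F10 with 10% newborn calf serum, 5% FBS, 2.5% horse serum and penicillin/streptomycin at 37 °C, 5% CO2. Seeded at 1 × 10^4 cells/well. Exposed 48 h to dicopper complexes (1–400 or 1–1000 μM) or cisplatin (0.1–20 μM); medium-only controls. PBS rinses, MTT 0.5 mg mL–1 for 3 h, DMSO solubilisation. IC50 from viability vs log[conc]; ≥3 repeats, mean ± SD.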

[3] = test system: PK-59 (pancreas cancer) cells; test: MTT cytotoxicity assay, PK-59; assay type: cell-based, human
Outline: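 PK-59 pancreas cancer cells cultured in RPMI 1640 with 10% FBS and penicillin/streptomycin (37 °C, humidified 5% CO2). 1 × 10^4 cells/well exposed 48 h to dicopper complexes (1–400 or 1–1000 μM) or cisplatin (0.1–20 μM). After PBS rinses, MTT 0.5 mg mL–1 for 3 h, then DMSO. IC50 from viability vs log[conc]; ≥3 repeats, mean ± SD. SF = IC50(2C6)/IC50(PK-59).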

[4] = test system: HeLa (human cervical cancer) cells; test: MTT cytotoxicity assay, HeLa; assay type: cell-based; conditions: read-out: IC50 HeLa (cancer), cervical, 48 h, mean ± SD
Outline: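 HeLa cervical cancer cells maintained in high-glucose D-MEM with 10% FBS and penicillin/streptomycin at 37 °C, 5% CO2. 1 × 10^4 cells/well incubated 48 h with dicopper complexes (1–400 or 1–1000 μM) or cisplatin (0.1–20 μM); blank and control wells got medium only. PBS wash, MTT (0.5 mg mL–1, 3 h), formazan dissolved in DMSO. IC50 from viability vs log[conc]; ≥3 repeats, mean ± SD.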

[5] = test system: WI-38 (human lung fibroblast normal) cells; test: MTT cytotoxicity assay, WI-38; assay type: cell-based; conditions: read-out: IC50 WI-38 (normal), lung, 48 h, mean ± SD
Outline: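 WI-38 lung fibroblast normal cells grown in Eagle's MEM with 10% FBS and penicillin/streptomycin at 37 °C, 5% CO2. 1 × 10^4 cells/well given dicopper complexes (1–400 or 1–1000 μM) or cisplatin (0.1–20 μM) for 48 h; medium-only controls. PBS rinses, MTT 0.5 mg mL–1 for 3 h, DMSO solubilisation. IC50 from viability vs log[conc]; ≥3 repeats, mean ± SD.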

For `N.N.[Cl][Pt][Cl]` [cisplatin], the “SF (selectivity factor), lung” value ([1]; (IC50 of normal cells)/(IC50 of cancer cells), WI-38/A549, 48 h) was 2.5, the IC50 ([1]; read-out: IC50 A549 (cancer), lung, MTT assay, 48 h, mean ± SD) was 1.83 ± 0.03 µM and the IC50 [2] was 1.15 ± 0.08 µM. For the same compound, the “SF (selectivity factor), pancreas” value ([3]; (IC50 of normal cells)/(IC50 of cancer cells), 2C6/PK-59, 48 h) was 0.6, the IC50 ([3]; read-out: IC50 PK-59 (cancer), pancreas, MTT assay, 48 h, mean ± SD) was 2.01 ± 0.02 µM and the IC50 [4] was 0.93 ± 0.01 µM. It also gave an IC50 [5] of 4.55 ± 0.03 µM.

— PMC10413468 (ACS Omega, 2023)
